In ChEMBL document CHEMBL1153041, “Design, synthesis and biological evaluation of 2H-benzo[b][1,4] oxazine derivatives as hypoxia targeted compounds for cancer therapeutics” (Bioorg Med Chem Lett, 2009):
The source made the active and inactive calls. The calls are words filed in the database; no cut-off is given here.

Assays:
HepG2 [1] = assay: Cytotoxicity against human HepG2 cells in normoxic condition after 48 hrs by MTT assay; format: functional, cell-based
Outline: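 HepG2 cells (passage 2 from frozen stock) in RPMI 1640 with 10% FBS, dosed during log-phase growth with drug or vehicle (0.1% DMSO). Normoxic incubation at 37 °C, 5% CO2 for 48 h, then MTT read-out. Duplicate plates split from the same stock cells.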

HepG2 [2] = assay: Cytotoxicity against human HepG2 cells in hypoxic condition after 48 hrs by MTT assay; format: functional, cell-based
Outline: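 HepG2 cells (passage 2, RPMI 1640 + 10% FBS) given drug or 0.1% DMSO vehicle in log phase. 22 h normoxia, then 2 h hypoxia (1% O2, 5% CO2, 94% N2, 37 °C) in a glove chamber checked by methylene blue indicator, then 24 h reoxygenation. MTT read at 48 h; parallel normoxic duplicate plate.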

HepG2 [3] = assay: Cytotoxicity against human HepG2 cells assessed as assessed as cell survival under hypoxic condition at 50 uM after 24 hrs by clonogenic assay; format: functional; conditions: HepG2, 24 h, read-out: Survival
Outline: (§1)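 HepG2 in RPMI 1640 + 10% FBS, 3.5 × 10^3 cells/well, grown 24 h at 37 °C normoxic, then exposed to vehicle (0.1% DMSO) or drug. Hypoxia 1% O2/5% CO2/94% N2 at 37 °C for 5 h in glove chamber, then reoxygenated (5% CO2, 37 °C) for the rest of 10 days. Acetic acid fixation, crystal violet stain. Colonies >50 μm counted in three random 1-mm grids, expressed relative to controls; Mann–Whitney test.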

HepG2 [4] = assay: Cytotoxicity against human HepG2 cells assessed as cell survival under normoxic condition assessed as cell survival at 100 uM after 24 hrs by clonogenic assay relative to control; format: functional; conditions: HepG2, 24 h, read-out: Survival
Outline: (§2)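 HepG2 in RPMI 1640 + 10% FBS, 3.5 × 10^3 cells/well, allowed 24 h growth at 37 °C. Vehicle (0.1% DMSO) or drug then applied, with 10 days incubation under normoxia (5% CO2, 37 °C). Fixed in 10% acetic acid, stained with crystal violet. Colonies >50 μm were counted visually in three random 1-mm × 1-mm grids, relative to controls; Mann–Whitney test.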

HepG2 [5] = assay: Cytotoxicity against human HepG2 cells assessed as cell survival under normoxic condition at 50 uM after 24 hrs by clonogenic assay relative to control; format: functional; conditions: HepG2, 24 h, read-out: Survival; outline: as §2
HepG2 [6] = assay: Down regulation of hypoxia inducible HIF1alpha gene expression in human HepG2 cells at 20 uM by RT-PCR; format: functional, cell-based
Outline: (§3)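 Total RNA extracted with TRIzol, then quantitative RT-PCR: 50 °C 2 min, 95 °C 10 min, 40 cycles of 95 °C 15 s / 60 °C 1 min, with melting curves. Ct normalized to GAPDH; treated-minus-control ΔCt converted by 2^ to relative expression.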

HepG2 [7] = assay: Down regulation of hypoxia inducible VEGF gene expression in human HepG2 cells at 20 uM by RT-PCR; format: functional, cell-based; outline: as §3
HepG2 [8] = assay: Cytotoxicity against human HepG2 cells assessed as cell survival under hypoxic condition at 400 uM after 24 hrs by clonogenic assay relative to control; format: functional, cell-based; conditions: in the assay text read “normoxic” for “hypoxic”
HepG2 [9] = assay: Cytotoxicity against human HepG2 cells assessed as cell survival under hypoxic condition at 100 uM after 24 hrs by clonogenic assay relative to control; format: functional; conditions: HepG2, 24 h, read-out: Survival; outline: as §1
HepG2 [10] = assay: Cytotoxicity against human HepG2 cells assessed as cell survival under hypoxic condition at 25 uM after 24 hrs by clonogenic assay relative to control; format: functional; conditions: HepG2, 24 h, read-out: Survival; outline: as §1
HepG2 [11] = assay: Down regulation of hypoxia inducible P21 gene expression in human HepG2 cells at 20 uM by RT-PCR; format: functional, cell-based; outline: as §3
HepG2 [12] = assay: Cytotoxicity against human HepG2 cells assessed as cell survival under normoxic condition at 25 uM after 24 hrs by clonogenic assay relative to control; format: functional; conditions: HepG2, 24 h, read-out: Survival; outline: as §2
HepG2 [13] = assay: Cytotoxicity against human HepG2 cells assessed as cell survival under hypoxic condition at 10 uM after 24 hrs by clonogenic assay; format: functional; conditions: HepG2, 24 h, read-out: Survival; outline: as §1
HepG2 [14] = assay: Cytotoxicity against human HepG2 cells assessed as cell survival under normoxic condition at 10 uM […] by clonogenic assay relative to control; format: functional; conditions: read-out: Survival; outline: as §2
[15] = Homo sapiens, HepG2, 48 h, read-out: IC50

Cc1ccc(C2=Nc3ccc(Cl)cc3OC2)cc1
IC50 (HepG2 [1]; hepg2): Not Active
IC50 (HepG2 [2]; [15]): 10 µM

Cc1ccc2c(c1)N=C(c1ccc(Cl)cc1)CO2
viability at 50 µM (HepG2 [3]): -65%
viability at 100 µM (HepG2 [4]): 10%
viability at 50 µM (HepG2 [5]): 3%
Activity (HepG2 [6]): Active
Activity (HepG2 [7]): Active
Activity (HepG2 [8]): Not toxic
IC50 (HepG2 [2]; [15]): 87 µM
viability at 100 µM (HepG2 [9]): -90%
viability at 25 µM (HepG2 [10]): -31%
Activity (HepG2 [11]): Active
viability at 25 µM (HepG2 [12]): 5%

c1ccc(C2=Nc3ccccc3OC2)cc1
IC50 (HepG2 [1]; [15]): 87 µM
viability at 10 µM (HepG2 [13]): -71%
IC50 (HepG2 [2]; [15]): 10 µM

Clc1ccc(C2=Nc3ccc(Cl)cc3OC2)cc1
IC50 (HepG2 [1]; [15]): 88 µM
IC50 (HepG2 [2]; [15]): 28 µM

O=[N+]([O-])c1ccc2c(c1)N=C(c1ccc(Cl)cc1)CO2
viability at 50 µM (HepG2 [3]): -83%
IC50 (HepG2 [1]; [15]): 78 µM
viability at 10 µM (HepG2 [13]): -28%
viability at 50 µM (HepG2 [5]): -11%
viability at 10 µM (HepG2 [14]): 10%
IC50 (HepG2 [2]; [15]): 20 µM

Cc1ccc(C2=Nc3cc(F)ccc3OC2)cc1
IC50 (HepG2 [1]; hepg2): Not Active
IC50 (HepG2 [2]; [15]): 100 µM

Cc1ccc2c(c1)N=C(c1ccc(F)cc1)CO2
IC50 (HepG2 [1]; hepg2): Not Active
IC50 (HepG2 [2]; hepg2): Not Active

Clc1ccc2c(c1)N=C(c1ccccc1)CO2
IC50 (HepG2 [1]; [15]): 78 µM
IC50 (HepG2 [2]; [15]): 30 µM
